RAD54 branch: inhibitors of human RAD54 branch migration, primary screen, biochemical, fluorescence, single point. DNA repair and recombination protein RAD54-like (Homo sapiens), Q92698. RAD54 Holliday junction branch migration, FAM/BHQ fluorescence. inhibition, % at 10.4 µM. 360,000 compounds, 0.14% hits. AID 602329, 2012;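 active means mean normalized replicate activity at least 40 and at least half of replicates scoring 40 or more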;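 further: 0% = median of neutral control wells and 100% = median of positive control wells; inhibitors cause a drop in the FAM fluorescence signal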
Glyco luc inh: increase of ERlucT glycosylation luciferase signal, primary screen, N-linked glycosylation inhibitor project, D54 ERlucT cells, luminescence, set 2. reporter increase, % at 12.5 µM. 360,000 compounds, 0.23% hits. D54 ERlucT glycosylation luciferase reporter, 24 h; percent of 100 nM tunicamycin response. AID 588692, 2011;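 active means mean luciferase reporter signal, scaled so untreated is 0 and the glycosylation-blocking control 100, at or above a set limit in every replicate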;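 further: luciferase carries N-glycosylation sites so blocking glycosylation raises the light; 0% = median of neutral control wells and 100% = median of 100 nM tunicamycin wells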
MLL AF4-AF9 inh: inhibitors of AF4 peptide binding to AF9, primary screen, biochemical, AlphaScreen, biotin-AF4 peptide, FLAG-AF9, single point; Protein AF-9 (Homo sapiens), P42568; inhibition, % at 10 µM; 350,000 compounds, 0.47% hits; AID 651704, 2012;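 active means every replicate reaching a set inhibition limit, whatever the replicate mean, cut at about 25% in these data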;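 further: 0% = plate neutral control median and 100% = total signal loss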
Target sequence (P42568 whole entry, looked up): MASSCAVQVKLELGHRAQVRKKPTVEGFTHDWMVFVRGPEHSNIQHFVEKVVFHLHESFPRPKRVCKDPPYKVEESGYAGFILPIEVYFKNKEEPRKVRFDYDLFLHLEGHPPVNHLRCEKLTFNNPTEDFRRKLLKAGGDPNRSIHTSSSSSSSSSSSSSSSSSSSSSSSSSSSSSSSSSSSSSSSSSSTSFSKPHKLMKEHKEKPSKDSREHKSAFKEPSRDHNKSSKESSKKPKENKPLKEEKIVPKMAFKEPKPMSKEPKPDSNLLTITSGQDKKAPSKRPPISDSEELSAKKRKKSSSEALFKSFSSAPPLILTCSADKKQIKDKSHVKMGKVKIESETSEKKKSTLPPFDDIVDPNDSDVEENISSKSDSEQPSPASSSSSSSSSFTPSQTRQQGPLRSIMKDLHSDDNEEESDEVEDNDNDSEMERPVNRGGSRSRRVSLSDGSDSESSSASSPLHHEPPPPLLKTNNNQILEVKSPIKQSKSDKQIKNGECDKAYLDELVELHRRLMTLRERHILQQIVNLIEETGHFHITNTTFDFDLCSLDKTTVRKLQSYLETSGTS
FN deposit inh: inhibitors of fibronectin matrix deposition, primary screen, AH1F cells, Alexa488-fibronectin fluorescence, plate reader; inhibition, % at 12.6 µM; 350,000 compounds, 0.086% hits; AH1F fibroblasts, overnight;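 active means mean inhibition across replicates of 30% or more, regardless of how many single replicates reach that level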;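 further: positive control wells lacked labelled fibronectin entirely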
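Schedule: 1 h cell adhesion before compound, then overnight fibronectin incubation; test system: AH1F fibroblast monolayer depositing Alexa488-labelled fibronectin into matrix; quantity: 10000 AH1F cells per well; probe or stimulus: fluorescent fibronectin at 24 nM final; signal: fluorescence, ex 485 nm, em 525 nm; evaluation: percent inhibition as loss of matrix-bound fibronectin fluorescence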
RAD52 inh: RAD52 DNA annealing inhibitors, primary screen, biochemical, FRET, single point, set 2; recombinant RAD52 DNA annealing, FRET fluorescence; inhibition, % at 18.7 µM; 360,000 compounds, 0.46% hits; DNA repair protein RAD52 homolog (Homo sapiens), P43351; AID 651710, 2012;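 active means every replicate showing at least 50% inhibition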
Numbers without * were called inactive; x = no result shown; ! = not confirmed by another sample. Rows were chosen to be rich in hits. Some 0.92% of all compounds tested hit in one or more screens of this group.

SMILES | RAD54 branch | Glyco luc inh | MLL AF4-AF9 inh | FN deposit inh | RAD52 inh
O=C(C[C@H]1CC[C@@H]2[C@H](COC[C@H](O)CN2S(=O)(=O)c2ccc(F)cc2)O1)NCC1CCCCC1 | 4 | x | 28* | -4 | 59*
COc1ccccc1CCC(=O)Nc1ccc2c(c1)c(=O)n(C)n2-c1cccs1 | 4 | 34* | -1 | 13 | -11
OC(COc1ccccc1)CN1CCN(CC(O)COc2ccccc2)CC1 (centres undefined) | x | 1 | 3 | 10 | -13
C=CC[C@@]1(C(=O)NCC(O)CO)N=C(c2ccc(OCCCO)cc2)O[C@@H]1c1ccccc1 (some centres undefined) | -9 | x | -4 | x | 9
O=C(N[C@@H]1CC[C@H](CCNS(=O)(=O)c2ccc(F)cc2)O[C@H]1CO)c1ccccn1 | -9 | x | 1 | x | -12
COc1ccc(CN(C)C[C@@H]2Oc3c(NS(=O)(=O)c4ccc(C)cc4)cccc3C(=O)N([C@@H](C)CO)C[C@H]2C)cc1 | -1 | x | 1 | x | -1
OC[C@@H]1Nc2ccc(C#Cc3ccccc3)cc2[C@@H]2[C@H]1CCN2Cc1nccs1 | x | x | 18 | 8 | 59*
O=C(NCc1cccs1)C1Cc2c(-c3ccc(Cl)cc3)ccnc2O1 (centres undefined) | -2 | 21 | -2 | -1 | 4
C[C@H](CO)N1C[C@H](C)[C@H](CN(C)Cc2ccc(Oc3ccccc3)cc2)Oc2ccc(NC(=O)CCCN(C)C)cc2CC1=O | 9 | x | 12 | x | 58*
C[C@@H]1CN([C@@H](C)CO)C(=O)c2cccc(NS(=O)(=O)c3ccc(F)cc3)c2O[C@@H]1CN(C)C(=O)NC1CCCCC1 | 2 | x | -2 | -12 | -43
COc1cccc(-c2ccc3c(c2)[C@@H]2[C@@H](CCN2C(=O)c2ccccc2F)[C@@H](CO)N3C)c1 | 13 | x | 3 | 0 | 69*
C[C@@H]1CN([C@@H](C)CO)C(=O)CCCn2cc(nn2)CO[C@H]1CN(C)C(=O)Nc1ccc(N2CCN(C)CC2)cc1 | 9 | x | 11 | 4 | 68*!
Cc1cccc(N2CCN(C(=O)CCC(=O)N3Cc4ccccc4Oc4ncccc43)CC2)c1C | 2 | -6 | 47* | -11 | -20
Fc1cccc(-c2ccc(C3[C@@H]4CN(Cc5cccnc5)C[C@H]3N4)cc2)c1 (some centres undefined) | x | x | 8 | 8 | 55*!
CC1CN(C(=O)c2cc(-c3ccncc3)nc3ccccc23)CC(C)O1 (centres undefined) | 3 | 45* | -4 | -5 | -13
c1ncc(-c2ccc(C3[C@@H]4CN(Cc5ccc6c(c5)OCO6)C[C@H]3N4)cc2)cn1 (some centres undefined) | x | x | 8 | 9 | 51*
CC(=O)N1[C@@H]2Cn3c(ccc(-c4ccccc4)c3=O)[C@H]1[C@@H](C(=O)N1CCCCC1)[C@@H]2CO | 6 | x | 0 | x | 59*
COc1ccc(S(=O)(=O)N(C)C[C@@H]2Oc3ccc(NS(=O)(=O)c4cn(C)cn4)cc3CC(=O)N([C@@H](C)CO)C[C@@H]2C)cc1 | 3 | x | 0 | x | -3
COc1ccc2c3c(n(C)c2c1)[C@H](CO)N(C(=O)CC1CC1)CC31CN(C(=O)CC2CC2)C1 | x | x | 5 | x | 2
CCCNC(=O)N1CC2(CN(CC3CCCCC3)C2)c2c(n(C)c3cc(OC)ccc23)[C@@H]1CO | x | x | 33* | -3 | 22
COc1ccc(OC)c(CN2CCN(C(=O)c3cc(S(=O)(=O)Nc4ccccc4OC)ccc3C)CC2)c1 | 1 | 0 | 4 | x | -1
CN=c1sc(C(=O)Nc2cccc(Cl)c2)cc(=O)n1C | -32 | 31* | x | x | x
COc1ccccc1NC(=O)N[C@H]1CC[C@H](CCNC(=O)c2ccc3c(c2)OCO3)O[C@@H]1CO | 1 | x | -2 | 2 | -1
CCN(CC)CCCNc1cc(C)c(C#N)c2nc3ccccc3n12 | 19 | 43* | -5 | -6 | -4
O=C(Nc1ccc(C(F)(F)F)cc1)N1[C@@H]2CNC[C@H]1C2c1ccc(-c2ccccc2)cc1 (some centres undefined) | x | x | -5 | -2 | 19
Cc1nn(-c2ccccc2)c(Cl)c1/C=C1\SC(=S)N(C)C1=O | -2 | -2 | x | 3 | x
